According to ChEMBL document CHEMBL5247578, “Effective synthesis of benzimidazoles-imidazo[1,2-a]pyrazine conjugates: A comparative study of mono-and bis-benzimidazoles for antitumor activity” (Eur J Med Chem, 2019):

Columns and labels:
Calf thymus DNA = assay: Binding affinity to calf thymus DNA assessed as fluorescence quenching intensity at 5 uM at temperature of 298 K by fluorescence spectroscopic method relative to control; type: nucleic-acid assay; details: Bos taurus
SK-MEL-2 = assay: Antiproliferative activity against human SK-MEL-2 cells assessed as cell growth at 0.00000001 M incubated for 48 hrs by SRB assay relative to control; type: functional; details: dose 10 nM, read-out: Activity
MDA-MB-435 [1] = assay: Antiproliferative activity against human MDA-MB-435 cells assessed as cell growth at 0.00000001 M incubated for 48 hrs by SRB assay relative to control; type: functional; details: dose 10 nM, read-out: Activity
CAKI-1 [2] = assay: Antiproliferative activity against human CAKI-1 cells assessed as cell growth at 0.00000001 M incubated for 48 hrs by SRB assay relative to control; type: functional; details: dose 10 nM, read-out: Activity
In short: (§1)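 NCI-60 five-dose screen over 10^-4–10^-8 M (10-fold dilutions). Cells grown in RPMI 1640 with 5% FBS and 2 mM L-glutamine, seeded at 5,000–40,000 cells/well and preincubated 24 h. Drug from DMSO stock, 48 h at 37 °C, 5% CO2. Adherent cells TCA-fixed and stained with 0.4% SRB; A515 read. Percent growth = (Ti−Tz)/(C−Tz)×100, or (Ti−Tz)/Tz×100 when Ti<Tz.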

UO-31 = assay: Antiproliferative activity against human UO-31 cells assessed as cell growth at 0.00000001 M incubated for 48 hrs by SRB assay relative to control; type: functional; details: dose 10 nM, read-out: Activity
MOLT-4 = assay: Antiproliferative activity against human MOLT-4 cells assessed as cell growth at 0.00000001 M incubated for 48 hrs by SRB assay relative to control; type: functional; details: dose 10 nM, read-out: Activity
SW-620 = assay: Antiproliferative activity against human SW620 cells assessed as cell growth at 0.00000001 M incubated for 48 hrs by SRB assay relative to control; type: functional; details: dose 10 nM, read-out: Activity
DU-145 [3] = assay: Antiproliferative activity against human DU-145 cells assessed as cell growth inhibition by measuring lethal concentration incubated for 48 hrs by sulforhodamine B assay; type: functional; details: read-out: LC50 (the source's name)
TK-10 = assay: Antiproliferative activity against human TK-10 cells assessed as cell growth inhibition by measuring lethal concentration incubated for 48 hrs by sulforhodamine B assay; type: functional; details: read-out: LC50 (the source's name)
In short: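 NCI-60 five-dose screen (10^-4 to 10^-8 M, 10-fold dilutions; DMSO stocks). Cells in RPMI 1640 with 5% FBS and 2 mM L-glutamine, preincubated 24 h, then exposed 48 h at 37 °C, 5% CO2. Fixed with cold TCA, stained with 0.4% SRB, absorbance read at 515 nm. Time-zero plates used as reference. LC50 taken from [(Ti-Tz)/Tz]×100 […].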

MDA-MB-435 [4] = assay: Antiproliferative activity against human MDA-MB-435 cells assessed as cell growth inhibition by measuring lethal concentration incubated for 48 hrs by sulforhodamine B assay; type: functional; details: read-out: LC50 (the source's name)
NCI-H226 = assay: Antiproliferative activity against human NCI-H226 cells assessed as cell growth inhibition by measuring lethal concentration incubated for 48 hrs by sulforhodamine B assay; type: functional; details: read-out: LC50 (the source's name)
Hs-578T [5] = assay: Growth inhibition against human Hs-578T cells assessed as total growth inhibitory concentration incubated for 48 hrs by sulforhodamine B assay; type: functional
DU-145 [6] = assay: Growth inhibition against human DU-145 cells assessed as total growth inhibitory concentration incubated for 48 hrs by sulforhodamine B assay; type: functional
NCI-H23 = assay: Growth inhibition against human NCI-H23 cells assessed as total growth inhibitory concentration incubated for 48 hrs by sulforhodamine B assay; type: functional
DU-145 [7] = assay: Growth inhibition against human DU-145 cells incubated for 48 hrs by sulforhodamine B assay; type: functional
SK-OV-3 = assay: Growth inhibition against human SK-OV-3 cells incubated for 48 hrs by sulforhodamine B assay; type: functional
SK-MEL-5 = assay: Growth inhibition against human SK-MEL-5 cells incubated for 48 hrs by sulforhodamine B assay; type: functional
BT-549 = assay: Antiproliferative activity against human BT-549 cells assessed as cell growth at 0.00000001 M incubated for 48 hrs by SRB assay relative to control; type: functional; details: dose 10 nM, read-out: Activity; in short: as §1
OVCAR-4 = assay: Antiproliferative activity against human OVCAR-4 cells assessed as cell growth at 0.0000001 M incubated for 48 hrs by SRB assay relative to control; type: functional; details: dose 100 nM, read-out: Activity
Hs-578T [8] = assay: Antiproliferative activity against human Hs-578T cells assessed as cell growth at 0.0000001 M incubated for 48 hrs by SRB assay relative to control; type: functional; details: dose 100 nM, read-out: Activity
In short: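 NCI-60 five-dose mode, 10^-4 to 10^-8 M in 10-fold steps. RPMI 1640, 5% FBS, 2 mM L-glutamine; 24 h preincubation, then 48 h drug exposure at 37 °C. Stocks in DMSO at 400× the top concentration, diluted in medium with gentamicin. TCA fixation, SRB staining, absorbance at 515 nm. Percent growth from time-zero (Tz), control (C) and test (Ti) readings.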

HT-29 = assay: Antiproliferative activity against human HT-29 cells assessed as cell growth at 0.000001 M incubated for 48 hrs by SRB assay relative to control; type: functional; details: read-out: Activity
In short: (§2)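 NCI-60 five-dose screen (10^-4 to 10^-8 M). Cells grown in RPMI 1640 with 5% FBS and 2 mM L-glutamine, plated at 5,000-40,000 cells/well and preincubated 24 h. Drug given from DMSO stock, then 48 h at 37 °C, 5% CO2. For adherent lines, cells fixed with cold TCA, SRB-stained and read at 515 nm. Percent growth taken against time-zero and untreated control.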

ACHN = assay: Antiproliferative activity against human ACHN cells assessed as cell growth at 0.000001 M incubated for 48 hrs by SRB assay relative to control; type: functional; details: read-out: Activity; in short: as §1
CAKI-1 [9] = assay: Antiproliferative activity against human CAKI-1 cells assessed as cell growth at 0.000001 M incubated for 48 hrs by SRB assay relative to control; type: functional; details: read-out: Activity; in short: as §1
Malme-3M = assay: Antiproliferative activity against human Malme-3M cells assessed as cell growth at 0.00001 M incubated for 48 hrs by SRB assay relative to control; type: functional; details: read-out: Activity
OVCAR-3 = assay: Antiproliferative activity against human OVCAR-3 cells assessed as cell growth at 0.00001 M incubated for 48 hrs by SRB assay relative to control; type: functional; details: read-out: Activity
HOP-92 = assay: Antiproliferative activity against human HOP-92 cells assessed as cell growth at 0.0001 M incubated for 48 hrs by SRB assay relative to control; type: functional; details: read-out: Activity; in short: as §2
SF-268 = assay: Antiproliferative activity against human SF-268 cells assessed as cell growth at 0.0001 M incubated for 48 hrs by SRB assay relative to control; type: functional; details: read-out: Activity
A498 = assay: Antiproliferative activity against human A498 cells assessed as cell growth at 0.0001 M incubated for 48 hrs by SRB assay relative to control; type: functional; details: read-out: Activity; in short: as §1
PC-3 = assay: Antiproliferative activity against human PC-3 cells assessed as cell growth at 0.0001 M incubated for 48 hrs by SRB assay relative to control; type: functional; details: read-out: Activity
MDA-MB-468 = assay: Antiproliferative activity against human MDA-MB-468 cells assessed as cell growth at 0.0001 M incubated for 48 hrs by SRB assay relative to control; type: functional; details: read-out: Activity

| Structure (SMILES) | Activity (Calf thymus DNA) [%] | growth at 0.01 µM (SK-MEL-2) [%] | growth at 0.01 µM (MDA-MB-435 [1]) [%] | growth at 0.01 µM (CAKI-1 [2]) [%] | growth at 0.01 µM (UO-31) [%] | growth at 0.01 µM (MOLT-4) [%] | growth at 0.01 µM (SW-620) [%] | CC50 (DU-145 [3]) [µM] | CC50 (TK-10) [µM] | CC50 (MDA-MB-435 [4]) [µM] | CC50 (NCI-H226) [µM] | TGI (Hs-578T [5]) [µM] | TGI (DU-145 [6]) [nM] | TGI (NCI-H23) [µM] | GI50 (DU-145 [7]) [nM] | GI50 (SK-OV-3) [nM] | GI50 (SK-MEL-5) [nM] | growth at 0.01 µM (BT-549) [%] | growth at 0.1 µM (OVCAR-4) [%] | growth at 0.1 µM (Hs-578T [8]) [%] | other results |
| --- | --- | --- | --- | --- | --- | --- | --- | --- | --- | --- | --- | --- | --- | --- | --- | --- | --- | --- | --- | --- | --- |
| c1ccc(Cn2cnc3ccc(-c4nc(-c5ccc6c(c5)ncn6C5CCCCC5)cn5ccnc45)cc32)cc1 | 35 | 94 | 91 | 87 | 91 | 112 | 100 | > 100 | > 100 | > 100 | > 100 | > 100 | 2100 | 4.49 | 3040 | 2530 | 1500 | 85 | 98 | 104 | growth at 1 µM (HT-29): 88%; growth at 1 µM (ACHN): 87%; growth at 1 µM (CAKI-1 [9]): 71%; growth at 10 µM (Malme-3M): -10%; growth at 10 µM (OVCAR-3): -29%; growth at 100 µM (HOP-92): -80%; growth at 100 µM (SF-268): 5%; growth at 100 µM (A498): -83%; growth at 100 µM (PC-3): -3%; growth at 100 µM (MDA-MB-468): -7% |
| COc1ccc(-c2cn3ccnc3c(-c3ccc4ncn(C5CCCCC5)c4c3)n2)cc1 | 75 | 96 | 92 | 88 | 91 | 100 | 98 | > 100 | > 100 | > 100 | > 100 | 49.3 | > 100000 | > 100 | 1070 | 508 | 698 | 8 | 96 | 102 | growth at 1 µM (HT-29): 20%; growth at 1 µM (ACHN): 40%; growth at 1 µM (CAKI-1 [9]): 44%; growth at 10 µM (Malme-3M): 51%; growth at 10 µM (OVCAR-3): 10%; growth at 100 µM (HOP-92): 9%; growth at 100 µM (SF-268): 29%; growth at 100 µM (A498): 24%; growth at 100 µM (PC-3): 24%; growth at 100 µM (MDA-MB-468): 10% |
